Measured values taken from PubChem BioAssay AID624056 (Southern Research Specialized Biocontainment Screening …, 2012).
Values joined by “and” are separate entries in the source; they are usually repeats but may differ in a detail not shown here. Equal entries are not always repeated. Active and inactive are the calls of the source.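 How the source made its calls: active means compounds specific to the target that block phage lysis by more than 30% when retested across doses; inactive means the rest, not confirmed on retesting.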

Tested on: not listed separately
Assay: E. coli EV36 sensitization to T7 phage – EV36 K1 hybrid, OD600, round 7, dose response (AID 624056)
Settings: E. coli EV36 T7 phage lysis inhibition, OD600; at 5 µM (top of the series)
Summary of the method: (§1)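 assay system = E. coli EV36 K1:K-12 hybrid | quantity = 1:100 dilution of overnight culture | also added = T7 bacteriophage | compound = two-fold dilution series, 1% DMSO | incubation = 1.5 h compound at 37 °C, 3 h after phage | measured by = absorbance at 600 nm before and 3 h after phage addition | read-out = lysis of capsule-free cells via OD600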

Compound	phage lysis inhibition
O=C(Nc1cc(-c2ccc(OCCCC(F)(F)F)cc2)sc1C(=O)O)c1cc(Br)c(Br)o1	-21.6% (inactive) and -21.4% (inactive)
O=C(Nc1cc(-c2ccc(OC(F)(F)F)cc2)sc1C(=O)O)c1cc2ccccc2o1	2.17% (inactive)
O=C(NCc1ccncc1)c1ccc2ncsc2c1	123% (inactive)
O=C(Nc1ccncc1)c1ccc2ncsc2c1	126% (inactive)
O=C(Nc1cc(-c2ccc(OC(F)(F)F)cc2)sc1C(=O)O)c1cccc(F)c1	75.5% (inactive)
O=C(NCCc1ccncc1)c1ccc2ncsc2c1	124% (inactive)
O=C(NC1CCNCC1)c1ccc2ncsc2c1	121% (inactive)
CC(C)(C)c1ccc(-c2cc(NC(=O)c3ccc(Br)s3)c(C(=O)O)s2)cc1	-11.6% (inactive)

Tested on: E. coli EV36 T7 phage lysis inhibition, OD600
Assay: as above
Settings: not given
Summary of the method: as §1

Compound	IC50 [nM]
CCOc1ccc(-c2cc(NC(=O)c3c(F)cccc3C(F)(F)F)c(C(=O)O)s2)cc1	2650
CCCCOc1ccc(-c2cc(NC(=O)c3cc(Br)c(Br)o3)c(C(=O)O)s2)cc1	960
CCCc1ccc(-c2cc(NC(=O)c3c(F)cccc3F)c(C(=O)O)s2)cc1	560
O=C(O)c1sc(-c2ccc(OCCC(F)(F)F)cc2)cc1NC(=O)c1c(F)cc(F)cc1F	440
CCCCOc1ccc(-c2cc(NC(=O)c3ccc(Br)o3)c(C(=O)O)s2)cc1	320
CCCOc1ccc(-c2cc(NC(=O)c3c(F)cc(F)cc3F)c(C(=O)O)s2)cc1	530
CCCc1ccc(-c2cc(NC(=O)c3c(F)cc(F)cc3F)c(C(=O)O)s2)cc1	1520
CCOc1ccc(-c2cc(NC(=O)c3c(F)cccc3F)c(C(=O)O)s2)cc1	410
O=C(O)c1sc(-c2ccc(OCC(F)(F)F)cc2)cc1NC(=O)c1c(F)cccc1F	350
O=C(O)c1sc(-c2ccc(OCCCC(F)(F)F)cc2)cc1NC(=O)c1c(F)cc(F)cc1F	< 650
O=C(O)c1sc(-c2ccc(OCC(F)(F)F)cc2)cc1NC(=O)c1c(F)cc(F)cc1F	1880
O=C(Nc1cc(-c2ccc(OCCCC(F)(F)F)cc2)sc1C(=O)O)c1ccc(Br)o1	480
O=C(O)c1sc(-c2ccc(OCCCC(F)(F)F)cc2)cc1NC(=O)c1c(F)cccc1F	90
[N-]=[N+]=NCCOc1ccc(-c2cc(NC(=O)c3c(F)cccc3F)c(C(=O)O)s2)cc1	310
CCCc1ccc(-c2cc(NC(=O)c3ccc(Br)o3)c(C(=O)O)s2)cc1	340
O=C(Nc1cc(-c2ccc(OC(F)(F)F)cc2)sc1C(=O)O)c1ccc(Br)o1	1170
O=C(Nc1ccncc1)c1ccc2ncsc2c1	660
CCCCOc1ccc(-c2cc(NC(=O)c3c(F)cccc3F)c(C(=O)O)s2)cc1	290
O=C(Nc1cc(-c2ccc(OCC(F)(F)F)cc2)sc1C(=O)O)c1ccc(Br)o1	330
O=C(O)c1sc(-c2ccc(OCCC(F)(F)F)cc2)cc1NC(=O)c1c(F)cccc1F	50
CCCc1ccc(-c2cc(NC(=O)c3cc(Br)c(Br)o3)c(C(=O)O)s2)cc1	2350
CCOc1ccc(-c2cc(NC(=O)c3c(F)cc(F)cc3F)c(C(=O)O)s2)cc1	1830
O=C(Nc1cc(-c2ccc(OCCC(F)(F)F)cc2)sc1C(=O)O)c1ccc(Br)o1	320
CCCCOc1ccc(-c2cc(NC(=O)c3c(F)cc(F)cc3F)c(C(=O)O)s2)cc1	330
O=C(O)c1sc(-c2ccc(OC(F)(F)F)cc2)cc1NC(=O)c1c(F)cccc1F	1360
